Laboratory results as given in ChEMBL document CHEMBL1153441 (J Med Chem, 2009).

Columns and labels:
[1] = biological target: T1, 5-hydroxytryptamine receptor 7 (Homo sapiens, UniProt P34969); experiment: Displacement of [3H]LSD from human recombinant 5HT7 receptor expressed in CHOK1 cells; format: cell-based, CHO-K1
Procedure, shortened: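 Transfected CHO-K1 membranes in 50 mM Tris-HCl, 10 mM MgSO4, 0.5 mM EDTA, pH 7.4, incubated 120 min at 27 °C with 3 nM [3H]LSD; nonspecific binding with 25 µM clozapine. Ligands screened at 1 µM, then six-concentration curves if displacement over 55%.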

[2] = biological target: T2, 5-hydroxytryptamine receptor 1A (Homo sapiens, UniProt P08908); experiment: Displacement of [3H]8-OH-DPAT from human recombinant 5HT1A receptor expressed in HEK293 cells; format: cell-based
T2 sequence (P08908 whole entry): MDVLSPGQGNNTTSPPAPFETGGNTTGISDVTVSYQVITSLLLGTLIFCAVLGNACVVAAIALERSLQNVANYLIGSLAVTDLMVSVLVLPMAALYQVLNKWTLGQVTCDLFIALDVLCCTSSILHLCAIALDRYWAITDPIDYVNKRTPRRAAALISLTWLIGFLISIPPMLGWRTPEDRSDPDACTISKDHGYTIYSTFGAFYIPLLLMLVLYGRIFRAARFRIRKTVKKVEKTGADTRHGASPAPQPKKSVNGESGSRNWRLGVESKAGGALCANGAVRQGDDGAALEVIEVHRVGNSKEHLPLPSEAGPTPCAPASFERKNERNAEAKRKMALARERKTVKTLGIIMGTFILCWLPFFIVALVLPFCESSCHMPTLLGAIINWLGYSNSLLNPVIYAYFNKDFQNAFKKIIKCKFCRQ
Procedure, shortened: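 Membranes from HEK-293 cells expressing human 5-HT1A receptor were incubated in the dark with 4.9 nM [3H]-8-OH-DPAT for 120 min at 37 °C in 50 mM Tris-HCl, 5 mM MgSO4, pH 7.4. Nonspecific binding was taken with 10 µM 5-HT. Filters were presoaked in 0.5% PEI, and bound radioactivity was counted by scintillation. Compounds were screened at 1 µM, then given six-point curves; Ki was derived by Cheng-Prusoff. Triplicates, 2-4 experiments.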

[3] = biological target: T1, 5-hydroxytryptamine receptor 7; experiment: Agonist activity at human recombinant 5HT7 receptor expressed in CHOK1 cells assessed as increase in cAMP levels by HTRF assay; format: functional, cell-based, CHO-K1
[4] = biological target: T1, 5-hydroxytryptamine receptor 7; experiment: Agonist activity at human recombinant 5HT7 receptor expressed in CHOK1 cells assessed as increase in cAMP levels by HTRF assay relative to serotonin; format: functional, cell-based; details: CHO-K1
[5] = biological target: T1, 5-hydroxytryptamine receptor 7; experiment: Antagonist activity at human recombinant 5HT7 receptor expressed in CHOK1 cells assessed as inhibition of serotonon-induced increase in cAMP levels by HTRF assay; format: functional, cell-based; details: CHO-K1
[6] = species on record: Homo sapiens; experiment: Selectivity for human recombinant 5HT7 receptor over human recombinant 5HT1A receptor
[7] = biological target: T3, 5-hydroxytryptamine receptor 1A (Homo sapiens) (UniProt P08908); experiment: Displacement of [3H]8-OH-DPAT from human recombinant 5HT1A receptor expressed in HEK293 cells at 1 uM; format: cell-based
T3 sequence (whole entry): T2 sequence (P08908 whole entry)
Procedure, shortened: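 Membranes from transfected HEK-293 cells in 50 mM Tris-HCl, 5 mM MgSO4, pH 7.4, incubated in the dark 120 min at 37 °C with 4.9 nM [3H]8-OH-DPAT and 1 µM ligand (hydrochloride salt), triplicate. Nonspecific binding with 10 µM 5-HT. Filtration on 0.5% PEI-soaked filters, ice-cold Tris washes, scintillation counting; percent displacement.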

[8] = biological target: T1, 5-hydroxytryptamine receptor 7; experiment: Antagonist activity at human recombinant 5HT7 receptor expressed in CHOK1 cells assessed as inhibition of serotonon-induced increase in cAMP levels by HTRF assay relative to untreated control; format: functional, cell-based, CHO-K1

T1 sequence (P34969 whole entry): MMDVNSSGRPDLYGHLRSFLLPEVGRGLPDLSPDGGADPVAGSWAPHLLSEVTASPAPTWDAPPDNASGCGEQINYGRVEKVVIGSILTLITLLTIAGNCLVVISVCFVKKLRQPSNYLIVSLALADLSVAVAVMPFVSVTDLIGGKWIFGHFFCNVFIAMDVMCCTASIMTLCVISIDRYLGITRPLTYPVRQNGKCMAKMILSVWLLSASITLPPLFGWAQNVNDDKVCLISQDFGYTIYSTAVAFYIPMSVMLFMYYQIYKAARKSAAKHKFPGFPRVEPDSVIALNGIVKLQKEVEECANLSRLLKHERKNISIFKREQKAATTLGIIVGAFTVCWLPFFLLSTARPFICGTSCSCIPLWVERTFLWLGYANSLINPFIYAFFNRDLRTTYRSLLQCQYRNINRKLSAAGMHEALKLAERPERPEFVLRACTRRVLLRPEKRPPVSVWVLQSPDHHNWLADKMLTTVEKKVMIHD

| Ki [1] [nM] | SMILES | Ki [2] [nM] | also measured |
| --- | --- | --- | --- |
| 74 | O=C1Cc2ccccc2N1CCCCN1CCN(c2ccccc2)CC1 | 124 |  |
| 250 | O=C1Cc2ccccc2N1C/C=C\CN1CCN(c2cccc3ccccc23)CC1 | 11.5 |  |
| 68 | O=C1Cc2ccccc2N1CCCCCN1CCN(c2cccc3[nH]cnc23)CC1 | 18.1 |  |
| > 1000 | O=C1Cc2ccccc2N1CC#CCN1CCN(c2cccc3ccccc23)CC1 | 26 |  |
| 7 | O=C1Cc2ccccc2N1CCCCN1CCc2ccccc2C1 | 219 | EC50 [3]: 310 nM; Activity ([3]; CHO-K1): Dose-dependent effect; Activity [4]: 40%; Activity [5]: Dose-dependent effect; Ratio Ki [6]: 31 |
| 69 | O=C1Cc2ccccc2N1C/C=C/CN1CCN(c2cccc3ccccc23)CC1 | 39 |  |
| > 1000 | O=C1c2ccccc2CN1CCCCN1CCN(c2ccccc2)CC1 | 360 |  |
| > 1000 | O=C1Cc2ccccc2N1Cc1ccc(CN2CCN(c3cccc4ccccc34)CC2)cc1 | 181 |  |
| 69 | O=C1Cc2ccccc2N1CCCCCN1CCN(c2cccc3ccccc23)CC1 | 16 |  |
| 47 | O=C1Cc2ccccc2N1CCCCN1CCN(c2cccc3ccccc23)CC1 | 22 |  |
| 89 | O=C1c2cccc3cccc(c23)N1CCCCCN1CCN(c2ccccc2)CC1 [UCM-5600] |  | Activity [7]: 92% |
|  | CN1C[C@@H](NS(=O)(=O)N(C)C)C[C@@H]2c3cccc4c3c(cn4C)C[C@H]21 [MESULERGINE] |  | IC50 [8]: 120 nM |

| SMILES | Ki [1] [nM] | Ki [2] [nM] | also measured |
| --- | --- | --- | --- |
| O=C1Cc2ccccc2N1CCCCN1CCC(c2ccccc2)CC1 | 160 | > 1000 |  |
| O=C1Cc2ccccc2N1CCCCCN1CCN(c2ccccc2)CC1 | 63 | > 1000 |  |
| COc1ccccc1N1CCN(CCCCN2Cc3ccccc3C2=O)CC1 | 158 | > 1000 |  |
| O=C1Cc2ccccc2N1CCCN1CCc2ccccc2C1 | 105 | > 1000 |  |
| COc1ccccc1N1CCN(CCCCCN2C(=O)Cc3ccccc32)CC1 | 63 | > 1000 |  |
| O=C1Cc2ccccc2N1CCCCN1CCCC(c2ccccc2)C1 (stereo not drawn) | 193 | > 1000 |  |
| O=C1c2ccccc2CN1CCCCCN1CCN(c2ccccc2)CC1 | 203 | > 1000 |  |
| O=C1Cc2ccccc2N1CCN1CCc2ccccc2C1 | 350 | > 1000 |  |
| O=C1Cc2ccccc2N1Cc1cccc(CN2CCN(c3cccc4ccccc34)CC2)c1 | > 1000 | > 1000 |  |
| COc1ccccc1N1CCN(CCCCN2C(=O)Cc3ccccc32)CC1 | 32 | > 1000 |  |
